The source of these data is ChEMBL document CHEMBL1128668, “Synthesis of N,N'-substituted piperazine and homopiperazine derivatives with polyamine-like actions at N-methyl-D-aspartate receptors” (J Med Chem, 1995).

Structures are written as SMILES.

The target of assay [1] is T1, Glutamate NMDA receptor (Rattus norvegicus) (UniProt P35439+Q00959+Q00960+Q00961+Q62645+Q8VHN2+Q9R1M7). The assay is described as follows: Efficacy in enhancing binding of [3H]- MK-801 to NMDA receptors compared to spermine. The class given is protein-complex assay. In a few lines: (§1)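 Forebrains from adult male Sprague-Dawley rats (175–300 g) homogenized in 5 mM HEPES/4.5 mM Tris (pH 7.7). Membranes were washed extensively, including EDTA cycles, to remove endogenous glutamate, glycine and polyamines. About 100 μg protein was incubated with [3H]MK-801 (final 4–5 nM) and compound (1–1000 μM) for 2 h at room temperature under non-equilibrium conditions, then filtered over PEI-soaked GF/B. Nonspecific binding was taken with 100 μM phencyclidine. Efficacy is given as percent of the spermine-induced increase, ≥3 experiments.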

The target in assay [2] is Glutamate NMDA receptor. The assay is described as follows: Ability to enhance [3H]MK-801 binding to NMDA receptors in rat forebrain membranes was calculated with respect to spermine. Type of assay: cell membranes, Membrane. Summed up:
as §1

The target in assay [3] is T1, Glutamate NMDA receptor (Rattus norvegicus). The assay is described as follows: Efficacy of compound in enhancing binding of [3H]MK-801 to NMDA receptors compared to spermine. The class given is protein-complex assay. In a few lines: as §1
The target of assay [4] is Glutamate NMDA receptor.
Assay [5] concerns the target Glutamate NMDA receptor. Briefly: Inhibition of [3H]MK-801 binding to NMDA receptor by Conantokin-G (at a concentration range of 0.024-12.5 uM) stimulated by the compound at a concentration of 100 uM. Type of assay: protein-complex assay.
Assay [6] concerns the target Glutamate NMDA receptor. Briefly: Inhibition of [3H]MK-801 binding to NMDA receptor by Conantokin-G (with a concentration range of 0.024-12.5 uM) stimulated by the compound at a concentration of 100 uM. Type of assay: protein-complex assay.

In the case of `CN(C)CCCCN1CCN(CCCCN(C)C)CC1`, the Emax in assay [1] is 84%. The EC50 at Glutamate NMDA receptor [2] was 77.5 µM.
`NCC(=O)N1CCN(C(=O)CN)CC1`: in assay [1], the Emax turned out to be 90%. At Glutamate NMDA receptor [2], the EC50 is 96.5 µM.
Turning to `NCCCN1CCCN(CCCN)CC1`, in assay [1], the Emax is 76%. Moreover, at Glutamate NMDA receptor [2], the concentration for a half-maximal effect (EC50) was 24.4 µM.
For the compound `CNCCN1CCN(CCNC)CC1`, in assay [1], the Emax came to 50%. Also, the EC50 on Glutamate NMDA receptor [2] was 64.5 µM.
For `CNCCCN1CCN(CCCNC)CC1` the same measures were 81% and 35.3 µM.
Regarding `C1CCN(CCCN2CCN(CCCN3CCCC3)CC2)C1`, in assay [1], the Emax is 64%. In addition, the concentration for a half-maximal effect (EC50) on Glutamate NMDA receptor [2] was 45.9 µM.
With `NCCCN1CCN(CCCN)CC1`, the Emax in assay [1] amounted to 80%. At Glutamate NMDA receptor [2], the EC50 is 50.1 µM.
Regarding `NCCCNCCCCNCCCN` [SPERMINE], the Emax in assay [3] turned out to be 100%. Also, the half-inhibitory concentration (IC50) against Glutamate NMDA receptor [4] came to 232 µM. On Glutamate NMDA receptor [2], the EC50 was 5.2 µM.
With `NCCCCN1CCCN(CCCCN)CC1`, in assay [1], the maximum response (Emax) worked out at 76%. Further, the EC50 on Glutamate NMDA receptor [2] is 37.5 µM.
On to `NCC(=O)N1CCCN(C(=O)CN)CC1`, for which the maximal response (Emax) in assay [3] amounted to 60%. At Glutamate NMDA receptor [5], this compound came in with an IC50 of 307 µM. Besides, the EC50 on Glutamate NMDA receptor [2] is 18 µM.
With `CN(C)CCCN1CCN(CCCN(C)C)CC1`, the Emax in assay [1] stood at 66%. Also, the EC50 at Glutamate NMDA receptor [2] is 36.8 µM.
`NCCN1CCCN(CCN)CC1`: in assay [1], the Emax is 43%. Further, the EC50 at Glutamate NMDA receptor [2] is 50.7 µM.
Turning to `CNCCCCN1CCN(CCCCNC)CC1`, the IC50 on Glutamate NMDA receptor [6] was 196 µM. Also, in assay [1], the maximum response (Emax) turned out to be 68%. Also, at Glutamate NMDA receptor [2], the EC50 was 21.4 µM.
In the case of `NCCCC(=O)N1CCN(C(=O)CCCN)CC1`, in assay [1], the Emax is 45%. The EC50 on Glutamate NMDA receptor [2] was 239 µM.
Turning to `NCCCCN1CCN(CCCCN)CC1`, the Emax in assay [1] stood at 71%. Moreover, at Glutamate NMDA receptor [2], the EC50 was 55.9 µM.
With `CN(C)CCN1CCN(CCN(C)C)CC1`, the Emax in assay [1] amounted to 51%. The EC50 on Glutamate NMDA receptor [2] was 112 µM.

The term Emax denotes the size of the effect at its maximum, as opposed to the concentration needed. Usually EC50 stands for the concentration giving half of the maximal effect. Broadly, the IC50 is the concentration needed to halve the response being measured.
